# Test results taken from paper PMC5488126 (CPT: Pharmacometrics & Systems Pharmacology, 2017).
# How the values were obtained:
# [1] = cited from earlier work
# [2] = Rat PK model of AZD5153 plasma concentrations; type: in vivo, Han Wistar rat; conditions: oral, population typical estimate (RSE), estimated from observed data
# Summary of the method: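 Female Han Wistar rats, 9–10 weeks old, were dosed orally in 0.5% hydroxymethylcellulose with 0.1% Tween80. Plasma was taken 2 h postdose on days 1, 4 and 7 and measured by LC-MS/MS. Data were fitted to a one-compartment model with first-order absorption, with ka and clearance fixed from a separate toxicology study and volume estimated. Fitting used FOCE-ELS and included between-subject variability.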
# circulating platelets = assay: Rat platelet count study fitted to myelosuppression model; type: in vivo, Han Wistar rat; conditions: for platelet changes in rat: oral
# platelet counts [3] = assay: Simulation of human platelet counts with healthy BM; conditions: healthy simulations, converted from rat slope using fu
# platelet counts [4] = conditions: human, BM dysfunction simulations
# Summary of the method: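 The Friberg platelet model was extended with a capacity term fr on the proliferating compartment. fr rose linearly from a baseline fraction of 0.65 (initial Circ0 61.2 ×10⁹/L) over recovery durations of 1 h and 10, 30, 100, 300 and 1,000 days. Runs used slope 0 (recovery only) or 0.45 with 300 mg q.d. for 98 days. Schedules compared over 300-day recovery were 300 mg q.d. continuous, b.i.d. 3 on 4 off, and q.d. 7 on 7 off. fr was also varied from 0.25 to 1.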
SMILES,frequency of severe TCP by pretreatment baseline ([1]; OTX015 phase 1 trial),"dose-limiting toxicity in patients ([1]; phase I, nonleukemia hematological malignancies)",V [2],platelet changes in rat (circulating platelets; 0.1 mg/kg q.d.),platelet changes in rat (circulating platelets; 1 mg/kg q.d.),platelet changes in rat (circulating platelets; 1.5 mg/kg b.i.d. (3 on 4 off)),"slopeAZD5153 (circulating platelets; rat platelet PD model, total concentrations, population typical estimate (RSE))",slopeAZD5153 (platelet counts [3]),Recovery +drug induced myelosuppression: slopeAZD5153 (platelet counts [4])
Cc1sc2c(c1C)C(c1ccc(Cl)cc1)=N[C@@H](CC(=O)Nc1ccc(O)cc1)c1nnc(C)n1-2 [OTX015],severe TCP was more frequent in patients with low platelet counts at pretreatment baseline,thrombocytopenia (TCP) as a dose‐limiting toxicity (DLT),–,–,–,–,–,–,–
"COc1nnc2ccc(N3CCC(c4ccc(OCCN5CCN(C)C(=O)[C@H]5C)cc4)CC3)nn12 [AZD5153, (3R)‐4‐[2‐[4‐[1‐(3‐methoxy‐[1,2,4]triazolo[4,3‐b]pyridazin‐6‐yl)‐4‐piperidyl]phenoxy]ethyl]‐1,3‐dimethyl‐piperazin‐2‐one]",–,–,0.39 (16) L/kg,negligible platelet changes,clear effects,clear effects,0.09 (14) 1/(μmol/L),0.45 1/(μmol/L),0.45 1/(μmol/L)
